Measurements as given in ChEMBL document CHEMBL5303300, “EUbOPEN Chemogenomics Library - Multiplex” (2023).
“And” between values parts separate entries of the source, which are not always exact repeats. Equal values may be shown once.

Experiments:
[1] = test system: Fibroblast; test: Multiplex assay against human fibroblast; format: toxicity, cell-based; settings: number of replicates 2
Method in brief: (§1)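 Imaging took place on a CQ1 microscope at 37°C and 5% CO2 once compound had been added to live cells stained at seeding with Hoechst33342, BioTracker Green Microtubule Cytoskeleton Dye, MitoTracker Red and Annexin V Alexa Fluor 680. CellPathfinder machine-learning gating classed cells as Hoechst high-intensity objects or normal cells, classed normal cells as having healthy, pyknosed or fragmented nuclei, and classed pyknosed cells as mitotic or apoptotic. Tubulin, mitochondrial-mass and membrane-permeability phenotypes are per cents of the healthy-nucleus cells.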

[2] = test system: HEK-293T; test: Multiplex assay against HEK293T; format: toxicity, cell-based; settings: human, number of replicates 2; method in brief: as §1
[3] = 12 h, 1 µM, compound concentration 1 uM
[4] = 12 h, 10 µM, compound concentration 10 uM
[5] = 24 h, 1 µM, compound concentration 1 uM
[6] = 24 h, 10 µM, compound concentration 10 uM
[7] = 48 h, 1 µM, compound concentration 1 uM
[8] = 48 h, 10 µM, compound concentration 10 uM

With `COC(=O)c1ccc2c(c1)NC(=O)/C2=C(\Nc1ccc(-c2nccn2C)cc1)c1ccccc1` the “Population Apoptotic (%)” value [1, 3] was 35% and 43%, the “Population Fragmented Nuclei (%)” value [1, 3] was 10% and 29% and the “Population Healthy Nuclei (%)” value [1, 3] was 72% and 51%. The “Population Hoechst High Intensity Objects (%)” value [1, 3] was 0%, the “Population Membrane Permeable-Phenotype (%)” value [1, 3] was 2% and 1% and the “Population Mitochondria Different-Phenotype (%)” value [1, 3] was 1% and 3%. The “Population Mitotic Cells (%)” value [1, 3] was 64% and 56%, the “Population Normal (%)” value [1, 3] was 99% and the “Population Pyknosed Nuclei (%)” value [1, 3] was 17% and 19%. For the same molecule, the “Population Tubulin-Different-Phenotype (%)” value [1, 3] was 7% and 9%, the “Total Cell Count” value [1, 3] was 195 and 242 and the “Population Apoptotic (%)” value [1, 4] was 50% and 45%. The “Population Fragmented Nuclei (%)” value [1, 4] was 21% and 17%, the “Population Healthy Nuclei (%)” value [1, 4] was 59% and 62% and the “Population Hoechst High Intensity Objects (%)” value [1, 4] was 0%. The “Population Membrane Permeable-Phenotype (%)” value [1, 4] was 13% and 9%, the “Population Mitochondria Different-Phenotype (%)” value [1, 4] was 2% and the “Population Mitotic Cells (%)” value [1, 4] was 50% and 54%. The “Population Normal (%)” value [1, 4] was 100% and 99%, the “Population Pyknosed Nuclei (%)” value [1, 4] was 18% and 19% and the “Population Tubulin-Different-Phenotype (%)” value [1, 4] was 67% and 56%. For the same molecule, the “Total Cell Count” value [1, 4] was 317 and 270, the “Population Apoptotic (%)” value [1, 5] was 64% and 60% and the “Population Healthy Nuclei (%)” value [1, 5] was 74% and 53%. For the same molecule, the “Population Hoechst High Intensity Objects (%)” value [1, 5] was 0%, the “Population Membrane Permeable-Phenotype (%)” value [1, 5] was 3% and the “Population Mitochondria Different-Phenotype (%)” value [1, 5] was 0%. For the same molecule, the “Population Mitotic Cells (%)” value [1, 5] was 35% and 39%, the “Population Normal (%)” value [1, 5] was 99% and the “Population Pyknosed Nuclei (%)” value [1, 5] was 15% and 14%. The “Population Tubulin-Different-Phenotype (%)” value [1, 5] was 11% and 8%, the “Total Cell Count” value [1, 5] was 180 and 255 and the “Population Apoptotic (%)” value [1, 6] was 70% and 67%. For the same molecule, the “Population Fragmented Nuclei (%)” value [1, 6] was 24%, the “Population Healthy Nuclei (%)” value [1, 6] was 59% and 54% and the “Population Hoechst High Intensity Objects (%)” value [1, 6] was 0%. For the same molecule, the “Population Membrane Permeable-Phenotype (%)” value [1, 6] was 5% and 6%, the “Population Mitochondria Different-Phenotype (%)” value [1, 6] was 8% and 6% and the “Population Mitotic Cells (%)” value [1, 6] was 29% and 32%. The “Population Normal (%)” value [1, 6] was 99%, the “Population Pyknosed Nuclei (%)” value [1, 6] was 16% and 21% and the “Population Tubulin-Different-Phenotype (%)” value [1, 6] was 60% and 43%. The “Total Cell Count” value [1, 6] was 317 and 264, the “Population Apoptotic (%)” value [1, 7] was 48% and 73% and the “Population Healthy Nuclei (%)” value [1, 7] was 69% and 56%. For the same molecule, the “Population Hoechst High Intensity Objects (%)” value [1, 7] was 0%, the “Population Membrane Permeable-Phenotype (%)” value [1, 7] was 1% and 3% and the “Population Mitochondria Different-Phenotype (%)” value [1, 7] was 0%. The “Population Mitotic Cells (%)” value [1, 7] was 51% and 26%, the “Population Normal (%)” value [1, 7] was 100% and 99% and the “Population Pyknosed Nuclei (%)” value [1, 7] was 20% and 9%. For the same molecule, the “Population Tubulin-Different-Phenotype (%)” value [1, 7] was 3% and 8%, the “Total Cell Count” value [1, 7] was 182 and 256 and the “Population Apoptotic (%)” value [1, 8] was 84% and 86%. For the same molecule, the “Population Fragmented Nuclei (%)” value [1, 8] was 22% and 26%, the “Population Healthy Nuclei (%)” value [1, 8] was 62% and 56% and the “Population Hoechst High Intensity Objects (%)” value [1, 8] was 0% and 1%. For the same molecule, the “Population Membrane Permeable-Phenotype (%)” value [1, 8] was 5% and 6%, the “Population Mitochondria Different-Phenotype (%)” value [1, 8] was 5% and 9% and the “Population Mitotic Cells (%)” value [1, 8] was 15% and 13%. For the same molecule, the “Population Normal (%)” value [1, 8] was 100% and 98%, the “Population Pyknosed Nuclei (%)” value [1, 8] was 14% and 17% and the “Population Tubulin-Different-Phenotype (%)” value [1, 8] was 45% and 38%. The “Total Cell Count” value [1, 8] was 302 and 261, the “Population Apoptotic (%)” value [2, 3] was 50% and 35% and the “Population Fragmented Nuclei (%)” value [2, 3] was 3% and 2%. For the same molecule, the “Population Healthy Nuclei (%)” value [2, 3] was 86%, the “Population Hoechst High Intensity Objects (%)” value [2, 3] was 4% and the “Population Membrane Permeable-Phenotype (%)” value [2, 3] was 4% and 3%. The “Population Mitochondria Different-Phenotype (%)” value [2, 3] was 20% and 17%, the “Population Mitotic Cells (%)” value [2, 3] was 49% and 64% and the “Population Normal (%)” value [2, 3] was 95%. The “Population Pyknosed Nuclei (%)” value [2, 3] was 10% and 11%, the “Population Tubulin-Different-Phenotype (%)” value [2, 3] was 52% and 51% and the “Total Cell Count” value [2, 3] was 677 and 686. For the same molecule, the “Population Apoptotic (%)” value [2, 4] was 53% and 62%, the “Population Fragmented Nuclei (%)” value [2, 4] was 2% and 4% and the “Population Healthy Nuclei (%)” value [2, 4] was 83% and 81%. For the same molecule, the “Population Hoechst High Intensity Objects (%)” value [2, 4] was 10% and 11%, the “Population Membrane Permeable-Phenotype (%)” value [2, 4] was 6% and 5% and the “Population Mitochondria Different-Phenotype (%)” value [2, 4] was 37% and 38%. For the same molecule, the “Population Mitotic Cells (%)” value [2, 4] was 46% and 37%, the “Population Normal (%)” value [2, 4] was 89% and 88% and the “Population Pyknosed Nuclei (%)” value [2, 4] was 13% and 14%. For the same molecule, the “Population Tubulin-Different-Phenotype (%)” value [2, 4] was 88% and 93%, the “Total Cell Count” value [2, 4] was 504 and 530 and the “Population Apoptotic (%)” value [2, 5] was 30% and 31%. For the same molecule, the “Population Fragmented Nuclei (%)” value [2, 5] was 5% and 3%, the “Population Healthy Nuclei (%)” value [2, 5] was 87% and 88% and the “Population Hoechst High Intensity Objects (%)” value [2, 5] was 6% and 7%. The “Population Membrane Permeable-Phenotype (%)” value [2, 5] was 4% and 1% and the “Population Mitochondria Different-Phenotype (%)” value [2, 5] was 8% and 5%.
